Laboratory results taken from ChEMBL document CHEMBL2434829, “Synthesis of new andrographolide derivatives and evaluation of their antidyslipidemic, LDL-oxidation and antioxidant activity” (2013).
Activity calls are given as the source filed them. No cut-off for these calls is given here.

How the values were obtained:
Rattus norvegicus [1] = test: Antidyslipidemic activity in Charles foster rat assessed as increase in triton WR-1339-reduced post heparin lipolytic activity level in plasma at 200 mg/kg, po after 18 hrs by spectrophotometric analysis relative to triton-treated rat; format: functional; set-up: scale not given: the % may be the effect or the level left
Outline: (§1)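 Triton WR-1339 hyperlipidemia in male Charles Foster rats: 400 mg/kg i.p. plus oral dose in gum acacia vehicle, fasted, 6 rats/group. Plasma taken 18 h later from retro-orbital blood. Post-heparin lipolytic activity measured spectrophotometrically as nmol free fatty acids formed/h/ml plasma. Percent change against triton-only rats; mean ± SD.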

[2] = Antioxidant activity assessed as decrease in superoxide anions level by measuring formation of formazone at 200 ug/ml after 30 mins by spectrophotometric analysis relative to control; format: functional; set-up: scale not given: the % may be the effect or the level left
Outline: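 Superoxide made enzymatically with xanthine ([…]), xanthine oxidase (0.04 U) and nitroblue tetrazolium (320 µM) in 100 mM phosphate buffer pH 8.2. Compound at 200 µg/mL, sonicated in buffer. Incubated 37 °C for 30 min, stopped with glacial acetic acid, formazan read spectrophotometrically. Allopurinol as standard.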

Rattus norvegicus [3] = test: Antidyslipidemic activity in Charles foster rat assessed as increase in triton WR-1339-reduced post heparin lipolytic activity level in plasma at 50 mg/kg, po after 18 hrs by spectrophotometric analysis relative to triton-treated rat; format: functional; set-up: scale not given: the % may be the effect or the level left; outline: as §1
Rattus norvegicus [4] = test: Antidyslipidemic activity in Charles foster rat assessed as decrease in triton WR-1339-induced total cholesterol level in plasma at 150 mg/kg, po after 18 hrs relative to triton-treated rat; format: functional; set-up: scale not given: the % may be the effect or the level left
Outline: (§2)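 Male adult Charles Foster rats (200–225 g), six per group. Triton WR-1339 400 mg/kg i.p., with test agent given orally at the same time as a gum acacia suspension in water; food withdrawn. Controls received vehicle. At 18 h, retro-orbital EDTA blood taken and centrifuged 2500 × g for 10 min at 4 °C. Plasma diluted 1:3 in saline; TC, PL and TG read enzymatically on an autoanalyzer. Percent change against triton group.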

Rattus norvegicus [5] = test: Antidyslipidemic activity in Charles foster rat assessed as decrease in triton WR-1339-induced phospholipid level in plasma at 200 mg/kg, po after 18 hrs relative to triton-treated rat; format: functional; set-up: scale not given: the % may be the effect or the level left; outline: as §2
Rattus norvegicus [6] = test: Antidyslipidemic activity in Charles foster rat assessed as decrease in triton WR-1339-induced VLDL cholesterol level in plasma at 100 mg/kg, po after 18 hrs by poly anionic precipitation method relative to triton-treated rat; format: functional, organism-based; set-up: dose 100 mg/kg
Outline: (§3)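 Male adult Charles Foster rats (200–225 g), 6/group. Triton WR-1339 400 mg/kg i.p.; test agent in gum acacia suspension in water given orally together with triton, diet withdrawn. After 18 h, blood drawn from retro-orbital sinus into EDTA tubes under thiopentone anaesthesia. Plasma split into VLDL, LDL and HDL by polyanionic precipitation, then cholesterol measured. Mean ± SD.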

Rattus norvegicus [7] = test: Antidyslipidemic activity in Charles foster rat assessed as increase in triton WR-1339-reduced lipoprotein lipase level in liver at 100 mg/kg, po relative to triton-treated rat; format: functional, organism-based; set-up: dose 100 mg/kg
Outline: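 Rats given triton WR-1339 (400 mg/kg i.p.) with oral test agent in gum acacia, 6 per group. Liver homogenized 10% w/v in cold 100 mM phosphate buffer pH 7.2 and assayed for total lipoprotein lipase lipolytic activity. Mean ± SD.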

Rattus norvegicus [8] = test: Antidyslipidemic activity in Charles foster rat assessed as decrease in triton WR-1339-induced triglyceride level in plasma at 100 mg/kg, po after 18 hrs relative to triton-treated rat; format: functional; set-up: scale not given: the % may be the effect or the level left; outline: as §2
Rattus norvegicus [9] = test: Antidyslipidemic activity in Charles foster rat assessed as decrease in triton WR-1339-induced phospholipid level in plasma at 100 mg/kg, po after 18 hrs relative to triton-treated rat; format: functional; set-up: scale not given: the % may be the effect or the level left; outline: as §2
Rattus norvegicus [10] = test: Antidyslipidemic activity in Charles foster rat assessed as decrease in triton WR-1339-induced triglyceride level in plasma at 150 mg/kg, po after 18 hrs relative to triton-treated rat; format: functional; set-up: scale not given: the % may be the effect or the level left; outline: as §2
Rattus norvegicus [11] = test: Antidyslipidemic activity in Charles foster rat assessed as increase in triton WR-1339-reduced post heparin lipolytic activity level in plasma at 150 mg/kg, po after 18 hrs by spectrophotometric analysis relative to triton-treated rat; format: functional; set-up: scale not given: the % may be the effect or the level left; outline: as §1
Rattus norvegicus [12] = test: Antidyslipidemic activity in Charles foster rat assessed as decrease in triton WR-1339-induced phospholipid level in plasma at 150 mg/kg, po after 18 hrs relative to triton-treated rat; format: functional; set-up: scale not given: the % may be the effect or the level left; outline: as §2
Rattus norvegicus [13] = test: Antidyslipidemic activity in Charles foster rat assessed as increase in triton WR-1339-reduced post heparin lipolytic activity level in plasma at 25 mg/kg, po after 18 hrs by spectrophotometric analysis relative to triton-treated rat; format: functional; set-up: scale not given: the % may be the effect or the level left; outline: as §1
Rattus norvegicus [14] = test: Antidyslipidemic activity in Charles foster rat assessed as decrease in triton WR-1339-induced triglyceride level in plasma at 25 mg/kg, po after 18 hrs relative to triton-treated rat; format: functional; set-up: scale not given: the % may be the effect or the level left; outline: as §2
Rattus norvegicus [15] = test: Antidyslipidemic activity in Charles foster rat assessed as decrease in triton WR-1339-induced total cholesterol level in plasma at 25 mg/kg, po after 18 hrs relative to triton-treated rat; format: functional; set-up: scale not given: the % may be the effect or the level left; outline: as §2
Rattus norvegicus [16] = test: Antidyslipidemic activity in Charles foster rat assessed as decrease in triton WR-1339-induced total cholesterol level in plasma at 200 mg/kg, po after 18 hrs relative to triton-treated rat; format: functional; set-up: scale not given: the % may be the effect or the level left; outline: as §2
Rattus norvegicus [17] = test: Antidyslipidemic activity in Charles foster rat assessed as decrease in triton WR-1339-induced total cholesterol level in plasma at 100 mg/kg, po after 18 hrs relative to triton-treated rat; format: functional; set-up: scale not given: the % may be the effect or the level left; outline: as §2
[18] = Antioxidant activity assessed as reduction of microsomal lipid per-oxidation level by measuring formation of malondialdehyde at 200 ug/ml after 90 mins by spectrophotometric analysis relative to control; format: functional; set-up: scale not given: the % may be the effect or the level left
Rattus norvegicus [19] = test: Antidyslipidemic activity in Charles foster rat assessed as increase in triton WR-1339-reduced post heparin lipolytic activity level in plasma at 100 mg/kg, po after 18 hrs by spectrophotometric analysis relative to triton-treated rat; format: functional; set-up: scale not given: the % may be the effect or the level left; outline: as §1
Rattus norvegicus [20] = test: Antidyslipidemic activity in Charles foster rat assessed as decrease in triton WR-1339-induced phospholipid level in plasma at 25 mg/kg, po after 18 hrs relative to triton-treated rat; format: functional; set-up: scale not given: the % may be the effect or the level left; outline: as §2
[21] = Antioxidant activity assessed as reduction of LDL-oxidation at 200 ug/ml after 1 hr by TBARS assay in presence of Cu 2+ relative to control; format: functional; set-up: scale not given: the % may be the effect or the level left; details: in the assay text read “after 16 hr” for “after 1 hr”
Outline: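 LDL obtained by ultracentrifugation of serum from overnight-fasted normolipemic donors, dialyzed against 150 mM NaCl with 0.02% EDTA under N2, purity checked by PAGE. LDL 0.71 mg with CuCl2·2H2O 10 µM, compound at 200 µg/mL, in 50 mM PBS pH 7.4 for 16 h at 37 °C. Lipid peroxides read as TBARS after heating with SDS, acetic acid and 0.8% TBA for 1 h in boiling water.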

Rattus norvegicus [22] = test: Antidyslipidemic activity in Charles foster rat assessed as decrease in triton WR-1339-induced triglyceride level in plasma at 200 mg/kg, po after 18 hrs relative to triton-treated rat; format: functional; set-up: scale not given: the % may be the effect or the level left; outline: as §2
Rattus norvegicus [23] = test: Antidyslipidemic activity in Charles foster rat assessed as decrease in triton WR-1339-induced total cholesterol level in plasma at 50 mg/kg, po after 18 hrs relative to triton-treated rat; format: functional; set-up: scale not given: the % may be the effect or the level left; outline: as §2
[24] = Antioxidant activity assessed as decrease in hydroxyl radicals level by measuring formation of malondialdehyde at 200 ug/ml after 90 mins by spectrophotometric analysis relative to control; format: functional; set-up: scale not given: the % may be the effect or the level left
Outline: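 Hydroxyl radicals generated without enzyme from deoxyribose 2.8 mM, FeSO4·7H2O 2 mM, sodium ascorbate 2.0 mM and H2O2 2.8 mM in 50 mM KH2PO4 pH 7.4. Compound at 200 µg/mL. Incubated 37 °C for 90 min. Mannitol as standard.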

Rattus norvegicus [25] = test: Antidyslipidemic activity in Charles foster rat assessed as increase in triton WR-1339-reduced HDL cholesterol level in plasma at 100 mg/kg, po after 18 hrs by poly anionic precipitation method relative to triton-treated rat; format: functional, organism-based; set-up: dose 100 mg/kg; outline: as §3
Rattus norvegicus [26] = test: Antidyslipidemic activity in Charles foster rat assessed as decrease in triton WR-1339-induced phospholipid level in plasma at 50 mg/kg, po after 18 hrs relative to triton-treated rat; format: functional; set-up: scale not given: the % may be the effect or the level left; outline: as §2
Rattus norvegicus [27] = test: Antidyslipidemic activity in Charles foster rat assessed as decrease in triton WR-1339-induced triglyceride level in plasma at 50 mg/kg, po after 18 hrs relative to triton-treated rat; format: functional; set-up: scale not given: the % may be the effect or the level left; outline: as §2
Rattus norvegicus [28] = test: Antidyslipidemic activity in Charles foster rat assessed as decrease in triton WR-1339-induced LDL cholesterol level in plasma at 100 mg/kg, po after 18 hrs by poly anionic precipitation method relative to triton-treated rat; format: functional, organism-based; set-up: dose 100 mg/kg; outline: as §3

| SMILES | Activity (Rattus norvegicus [1]) [%] | Activity [2] [%] | Activity (Rattus norvegicus [3]) [%] | Activity (Rattus norvegicus [4]) [%] | Activity (Rattus norvegicus [5]) [%] | Activity (Rattus norvegicus [6]) | Activity (Rattus norvegicus [7]) | Activity (Rattus norvegicus [8]) [%] | Activity (Rattus norvegicus [9]) [%] | Activity (Rattus norvegicus [10]) [%] | Activity (Rattus norvegicus [11]) [%] | Activity (Rattus norvegicus [12]) [%] | Activity (Rattus norvegicus [13]) [%] | Activity (Rattus norvegicus [14]) [%] | Activity (Rattus norvegicus [15]) [%] | Activity (Rattus norvegicus [16]) [%] | Activity (Rattus norvegicus [17]) [%] | Activity [18] [%] | Activity (Rattus norvegicus [19]) [%] | Activity (Rattus norvegicus [20]) [%] | also measured |
| --- | --- | --- | --- | --- | --- | --- | --- | --- | --- | --- | --- | --- | --- | --- | --- | --- | --- | --- | --- | --- | --- |
| C=C1CC[C@@H]2[C@](C)(CO)[C@H](O)CC[C@@]2(C)[C@@H]1C/C=C1/C(=O)OC[C@H]1O [ANDROGRAPHOLIDE] | 18 | 33 | 13 | 29 | 30 | Active | Active | 28 | 26 | 30 | 18 | 29 | 10 | 15 | 14 | 29 | 27 | 38 | 16 | 12 | Activity [21]: 45%; Activity (Rattus norvegicus [22]): 30%; Activity (Rattus norvegicus [23]): 21%; Activity [24]: 36%; Activity (Rattus norvegicus [25]): Active; Activity (Rattus norvegicus [26]): 20%; Activity (Rattus norvegicus [27]): 21%; Activity (Rattus norvegicus [28]): Active |
| C=C1CC[C@@H]2[C@](C)(COS(=O)(=O)c3ccc(C)cc3)[C@H](O)CC[C@@]2(C)[C@@H]1C/C=C1/C(=O)OC[C@H]1O | 18 | 41 | 13 | 34 | 40 | Active | Active | 35 | 37 | 37 | 18 | 39 | 10 | 14 | 16 | 34 | 33 | 40 | 18 | 15 | Activity [21]: 55%; Activity (Rattus norvegicus [22]): 37%; Activity (Rattus norvegicus [23]): 22%; Activity [24]: 46%; Activity (Rattus norvegicus [25]): Active; Activity (Rattus norvegicus [26]): 22%; Activity (Rattus norvegicus [27]): 20%; Activity (Rattus norvegicus [28]): Active |
